PAD4 inh: blocks human protein arginine deiminase 4 | Q9UM07 | recombinant PAD4, RCA probe fluorescence polarization | inhibition, % at 6.36 µM | 0.41% of 330,000 active;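 active = percent inhibition above a cutoff equal to the mean of all tested compounds plus 3 SD, cut at about 15% in these data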;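 note: 0% = PAD4 with RCA probe and DMSO and 100% = probe without PAD4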
TCR-CD3 inh: human TCR-CD3 binding inhibition. TAMRA-labeled TCR probe fluorescence, biochemical. inhibition, % at 9.4 µM. 0.37% of 360,000 active. AID 651800; in the data active = inhibition above about 19%;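 note: recombinant mutant TCR 2C K166C tagged with TAMRA read by polarization; 0% = receptor in buffer alone and 100% = receptor with positive control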
SIAE primary: human SIAE inhibition, primary screen; Q9HAT2; SIAE FP-Rh probe binding, fluorescence polarization; inhibition, % at 9.66 µM; 0.69% of 370,000 active; AID 1053197;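 active = inhibition above a cutoff: mean of compounds within the control limits plus 3 SD of those, cut at about 17% in these data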;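 note: 0% = plate median of compound wells and 100% = probe without SIAE protein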
GSTO1 inh: blocks human GSTO1 in RBBP9 counter-screen; P78417; AID 1974; inhibition, % at 5.96 µM; 1.1% of 300,000 active; recombinant GSTO1, activity-based probe fluorescence polarization;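 active = inhibition above the campaign mean inhibition plus 3 SD, cut at about 35% in these data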;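 note: 0% = GSTO1-1 with DMSO and 100% = wells lacking GSTO1-1 enzyme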
TDP2 absorb: TDP2 (human) inhibition, absorbance primary screen; recombinant TDP2, T5PNP hydrolysis, p-nitrophenol absorbance 415 nm; inhibition, % at 12.8 µM; 0.34% of 370,000 active; AID 720702;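 active = inhibition above the mean of all tested compounds plus 3 SD, set per campaign, cut at about 25% in these data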;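 note: 0% = DMSO with enzyme and 100% = buffer with substrate but no TDP2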
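Read-out basis: percent inhibition. System: recombinant human TDP2. Buffer or medium: Mg2+-containing Tris-HCl buffer, pH 7.5. Repeats: single replicate. Timing: reaction 2 h, 37 °C. Benchmarks: high control without enzyme, low control DMSO plus TDP2. Probe or stimulus: 5 mM T5PNP. Doses: 12.8 µM only. Measured by: epi absorbance of p-nitrophenol freed from T5PNP by hydrolysis.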
Apaf-1 inh: inhibitors of human Apaf-1 apoptosome; inhibition, % at 20 µM; O14727; reconstituted apoptosome caspase-3 activity, DEVD-Rh110 fluorescence; 0.71% of 330,000 active; AID 489030; active = inhibition of at least 40% at 20 µM;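 note: plate controls were DMSO wells for no effect and DEVD-CHO caspase inhibitor wells for full effect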
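detection = Rh110 fluorescence intensity | test system = biochemical Apaf-1 apoptosome reconstitution | also added = cytochrome c and DEVD-Rh110 substrate | schedule = 30 min plus 50 min, RT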
Apaf-1 inh conf2: Apaf-1 inhibition, single-dose confirmed. shares compounds with Apaf-1 inh. reconstituted apoptosome, caspase-3 DEVD-Rh110 fluorescence. inhibition, % at 20 µM. 25% of 1,800 active. AID 504614;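 active = mean inhibition of at least 40% at 20 µM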;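 note: plate controls were DMSO wells for no effect and DEVD-CHO caspase inhibitor control wells for full effect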
Rh110 quench: Rh110 signal interference in Apaf-1 inhibitor counter-screen | shares compounds with Apaf-1 inh | Rh110 fluorescence interference, quenched caspase reaction | activation (fluorescence interference), % at 20 µM | 1,800 tested, under 10 active;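 active = signal rise of 40% or more at 20 µM, treated as a fluorescence artifact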
Apaf1 inh interf: Apaf-1 inhibitor counter-screen fluorescence artifact | IC50, µM | 460 tested, under 10 active | AID 588538 | fluorescence interference counterscreen, Apaf-1 assay format | shares compounds with Apaf-1 inh; call rule not given here
Active calls of the source: *; · = no result shown. Rows were chosen to be rich in hits. Some 2.4% of all compounds tested hit in one or more screens of this group.

SMILES	PAD4 inh	TCR-CD3 inh	SIAE primary	GSTO1 inh	TDP2 absorb	Apaf-1 inh	Apaf-1 inh conf2	Rh110 quench	others
Fc1ccc(N2CCN(c3nc(CN4CCOCC4)nc4scc(-c5ccccc5)c34)CC2)cc1	1	-8	0	0	3	41*	17	4
COc1ccccc1C1c2ccc3ccccc3c2Oc2ncn(CCCO)c(=N)c21 (stereo not drawn)	-7	·	·	-12	·	8	·	·
COc1ccc(C(=O)N(Cc2ccccc2)c2cccc(C)c2)cc1S(=O)(=O)N1CCOCC1	1	-4	6	-10	-12	45*	35	4
CCOC(=O)c1cnc2ccc(C)cc2c1Nc1ccc(N2CCOCC2)cc1	-1	3	12	10	2	41*	37	9
CC(C)NC(=O)c1onc(CSc2ccccc2)c1C(=O)O	3	0	-2	-5	1	6	·	·
Cc1cc(SCC(=O)N/N=C/c2ccc(O)c(O)c2O)c(C)cc1Br	4	11	35*	18	-3	49*	31	8
COc1ccc(CC(=O)N(C)CC(=O)Nc2ccccc2Cl)cc1S(=O)(=O)N1CCOCC1	-4	-3	1	·	-6	59*	33	-4
Clc1cccc(CSc2nnc(-c3ccccn3)n2Cc2ccco2)c1	-6	-2	4	-8	1	42*	14	1
COC(=O)[C@@]12CCCCN1[C@H](c1ccc(-c3ccc(OC)cc3)cc1)[C@H]1C(=O)N(C)C(=O)[C@H]12	1	7	-4	-4	-7	13	·	·
CC(NCc1ccc(OCc2ccc(Cl)cc2)cc1)C(O)c1ccccc1 (stereo not drawn)	0	-7	-2	-1	-31	41*	15	3
CC(C)[C@H](CN1CCC[C@H]1CN1C(N)=NC[C@@H]1Cc1ccccc1)N1C[C@@H](Cc2ccccc2)N(CCc2ccc(Cl)c(Cl)c2)C1=N	-4	·	·	·	·	82*	40	8
Cc1cc(C)c(C#N)c(SCC(=O)Nc2nonc2N)n1	2	-8	1	12	-16	64*	12	14
Cn1cnc(S(=O)(=O)NC2CCN(Cc3ccccc3)CC2)c1	-1	-1	4	-1	4	6	·	·
O=C1CSC(=S)N1N=Cc1ccc(OCc2ccccc2)cc1	·	-4	-6	·	-5	·	·	·
CCN(CC)CCNC(=O)c1ccc(NC(=O)C2CC(=O)N(CCc3ccc(OC)c(OC)c3)C2)cc1 (stereo not drawn)	-6	-2	4	·	-3	47*	31	0
Cc1cc(N=O)c(C)cc1O	·	-4	-8	·	-4	·	·	·
O=C(CN1CCCCC1)Nc1cccc(Oc2ccccc2)c1	-2	-6	-8	3	-8	17	·	·
O=C(NCc1ccccn1)C1CCN(Cc2cccc(OCc3ccccc3)c2)CC1	-4	5	2	-2	-1	0	·	·
CCC[C@@H](CN1CCC[C@H]1CN1C(N)=NC[C@H]1CC(C)C)N1C[C@@H](Cc2ccccc2)N(CCc2ccc(Cl)c(Cl)c2)C1=N	-6	-2	10	·	-10	68*	25	9
CCC(=O)NCCn1c(C)cc2ccccc21	-1	·	·	9	·	2	·	·
O=C(COC(=O)COc1ccccc1)Nc1cccnc1Cl	-1	2	3	·	0	6	·	·
O=C(Cn1ncc(Cl)c(Cl)c1=O)c1ccc(Cl)cc1	5	-8	-2	18	6	·	·	·
CCC1Nc2ncnc(N3CCN(c4ccccc4)CC3)c2N(Cc2ccccc2)C1=O (stereo not drawn)	2	3	12	·	-1	60*	29	14
C[C@@H](NC(=O)[C@H]1O[C@@H](n2cnc3c(N)ncnc32)[C@H](O)[C@@H]1O)c1cccc2ccccc12	·	1	0	·	-3	·	·	·
CCc1ccc2cccc3c2c1N=CN3C	5	-10	6	19	13	87*	18	-4
SMILES	PAD4 inh	TCR-CD3 inh	SIAE primary	GSTO1 inh	TDP2 absorb	Apaf-1 inh	Apaf-1 inh conf2	Rh110 quench	others
COc1ccccc1-c1ccc(SCC(=O)NC2CCCCC2)nn1	-2	-9	0	1	5	3	·	·
CN1CCN(S(=O)(=O)c2cccc(C(=O)Nc3cc(C(F)(F)F)ccc3N3CCCCC3)c2)CC1	-4	-8	0	6	-5	40*	23	8
N#Cc1c(N)n(CCNC(=O)c2ccccc2)c2nc3ccccc3nc12	1	7	3	0	-2	-15	·	·
COc1ccccc1C(CNC(=O)CNC(=O)c1ccccc1Cl)N1CCCC1 (stereo not drawn)	-9	7	-6	·	-9	61*	43*	11	Apaf1 inh interf=>100
Cc1cccc(NC(=O)CC2Nc3cccc4cccc(c34)NC2=O)c1 (stereo not drawn)	-1	-1	14	24	1	71*	17	12
COc1ccc(S(=O)(=O)N2CCOC2CNC(=O)C(=O)NCCc2ccc(OC)c(OC)c2)cc1C (stereo not drawn)	-4	4	3	2	6	12	·	·
COc1ccc(CCN(C)C(=O)C2CC(=O)N(Cc3ccc(C)cc3)C2)cc1OC (stereo not drawn)	-2	-1	-13	·	-7	56*	33	5
CC(C)Cc1nc(SCC(=O)Nc2nnc(CC(C)C)s2)n[nH]1	-1	-4	0	9	-3	11	·	·
CCOC(=O)c1sc(NC(=O)CNCc2cccnc2)c(C(=O)OCC)c1C	-4	-4	4	1	1	24	·	·
CN(CC(=O)Nc1ccc(F)cc1)C(=O)C1CC(=O)N(Cc2ccccc2)C1 (stereo not drawn)	-1	0	5	2	-8	44*	26	3

Compound activity: PubChem BioAssay, several laboratories
